Laboratory results from ChEMBL document CHEMBL1144159, “Impacts of baicalein analogs with modification of the 6th position of A ring on the activity toward NF-kappaB-, AP-1-, or CREB-mediated transcription” (Bioorg Med Chem Lett, 2008).

Key:
[1] = target: Cyclic AMP-responsive element-binding protein 1 (Homo sapiens) (UniProt P16220); assay: Effect on transcriptional activity of CREB transfected in forskolin-stimulated human Hep G2 cells after 4 hrs by luciferase reporter gene assay relative to control; type: cell-based; settings: HepG2
How it was run: (§1)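 HepG2 lines stably carrying luciferase reporters (NF-κB-luc, AP-1-luc, CRE-luc) were pretreated with a range of compound concentrations for 1 h, then incubated 4 h with or without stimulus: TNFα for NF-κB, TPA for AP-1, forskolin for CREB. Luciferase activity is expressed as % of the drug-free control, with or without stimulus. Amax is the maximal fold activity versus control; AC50 is the concentration giving 50% of maximal activity. Mean ± SD of ≥3 independent experiments.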

HepG2 [2] = assay: Effect on transcriptional activity of NF-kappaB transfected in human Hep G2 cells after 1 hr by luciferase reporter gene assay relative to control; type: cell-based; how it was run: as §1
[3] = Effect on transcriptional activity of NF-kappaB transfected in human Hep G2 cells after 1 hr by luciferase reporter gene assay; type: cell-based; settings: HepG2, 1 h; how it was run: as §1
KB [4] = assay: Cytotoxicity against human KB cells after 3 days; type: functional, cell-based; settings: 72 h
How it was run: (§2)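 KB cells and their multidrug-resistant KB/MDR subline overexpressing mdr1, incubated with compound for 3 days (doubling time about 20–24 h). Growth inhibition is given as IC50, the concentration inhibiting 50% of cell growth. Values are the mean of three independent experiments.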

KB [5] = assay: Cytotoxicity against multi-drug resistant human KB cells overexpressing mdr1 after 3 days; type: functional, cell-based; settings: 72 h; how it was run: as §2
HepG2 [6] = assay: Effect on transcriptional activity of NF-kappaB transfected in TNF-alpha-stimulated human Hep G2 cells after 4 hrs by luciferase reporter gene assay relative to control; type: cell-based; how it was run: as §1
[7] = Effect on transcriptional activity of NF-kappaB transfected in TNF-alpha-stimulated human Hep G2 cells after 4 hrs by luciferase reporter gene assay; type: cell-based; settings: HepG2, 4 h; how it was run: as §1
[8] = target: Transcription factor Jun (Homo sapiens) (UniProt P05412); assay: Effect on transcriptional activity of AP1 transfected in human Hep G2 cells after 1 hr by luciferase reporter gene assay relative to control; type: cell-based; settings: HepG2; how it was run: as §1
[9] = target: Cyclic AMP-responsive element-binding protein 1 (Homo sapiens) (UniProt P16220); assay: Effect on transcriptional activity of CREB transfected in human Hep G2 cells after 1 hr by luciferase reporter gene assay relative to control; type: cell-based; settings: HepG2; how it was run: as §1
[10] = target: Transcription factor Jun (Homo sapiens) (UniProt P05412); assay: Effect on transcriptional activity of AP1 transfected in TPA-stimulated human Hep G2 cells after 4 hrs by luciferase reporter gene assay relative to control; type: cell-based; settings: HepG2; how it was run: as §1

Transcription factor Jun (Homo sapiens), sequence (P05412 whole entry): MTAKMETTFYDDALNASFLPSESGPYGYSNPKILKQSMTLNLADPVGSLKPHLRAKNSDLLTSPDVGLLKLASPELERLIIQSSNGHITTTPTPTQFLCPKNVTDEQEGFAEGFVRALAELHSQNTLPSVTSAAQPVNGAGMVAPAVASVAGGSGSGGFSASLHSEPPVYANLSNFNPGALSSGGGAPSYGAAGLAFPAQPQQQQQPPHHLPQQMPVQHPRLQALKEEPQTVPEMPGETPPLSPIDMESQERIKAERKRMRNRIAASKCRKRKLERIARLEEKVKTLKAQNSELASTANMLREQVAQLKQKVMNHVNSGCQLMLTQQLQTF
Cyclic AMP-responsive element-binding protein 1 (Homo sapiens), sequence (P16220 whole entry): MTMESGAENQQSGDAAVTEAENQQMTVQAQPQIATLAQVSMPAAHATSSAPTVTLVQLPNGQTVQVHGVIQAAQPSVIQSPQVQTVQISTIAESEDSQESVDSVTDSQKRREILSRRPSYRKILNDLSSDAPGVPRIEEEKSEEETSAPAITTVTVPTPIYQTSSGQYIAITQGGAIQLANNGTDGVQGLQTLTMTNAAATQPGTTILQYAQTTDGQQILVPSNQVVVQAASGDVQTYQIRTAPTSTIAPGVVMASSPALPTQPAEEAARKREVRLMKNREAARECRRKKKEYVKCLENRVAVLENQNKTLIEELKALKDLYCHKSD

| Structure (SMILES) | fold change (FC) [1] | fold change (FC) (HepG2 [2]) | AC50 [3] [µM] | IC50 (KB [4]) [µM] | IC50 (KB [5]) [µM] | fold change (FC) (HepG2 [6]) | AC50 [7] [µM] | fold change (FC) [8] | fold change (FC) [9] | fold change (FC) [10] |
| --- | --- | --- | --- | --- | --- | --- | --- | --- | --- | --- |
| COc1c(O)cc2oc(-c3ccccc3)cc(=O)c2c1O [OROXYLIN A] | 2.61 | 4.12 | 4.8 | 31.1 | 16.1 | 2.5 | 5 | 1.41 | 1.28 | 1.27 |
| O=c1cc(-c2ccccc2)oc2cc(O)c(OCc3ccccc3)c(O)c12 | 7.69 | 2.08 | 0.5 |  | 3.2 | 1.47 |  | 1.36 | 1.31 | 0.85 |
| O=c1cc(-c2ccccc2)oc2cc(O)c(O)c(O)c12 [BAICALEIN] | 2.2 | 4.92 | 8.3 |  | 87.1 | 3.35 | 8.6 | 1.44 | 1.35 | 1.26 |
| CCCOc1c(O)cc2oc(-c3ccccc3)cc(=O)c2c1O | 7.35 | 1.81 |  |  | > 100 | 1.36 |  | 1.43 | 1.59 | 1.05 |
| CC(=O)Oc1c(O)cc2oc(-c3ccccc3)cc(=O)c2c1O | 5.21 | 6.62 | 2.2 |  | 61.6 | 3.47 | 2.2 | 1.44 | 2.04 | 1.18 |
| CCOc1c(O)cc2oc(-c3ccccc3)cc(=O)c2c1O | 14.5 | 2.92 | 0.7 |  | 17.5 | 1.27 |  | 1.35 | 1.81 | 1.21 |
